Assay results reported in paper PMC10864842 (Saudi Pharmaceutical Journal : SPJ, 2024).
“And” between values parts separate entries of the source, which are not always exact repeats. Identical values can stand only once. Like-named read-outs stand apart in the source and are kept apart here.

Columns and labels:
[1] = system: MDA-MB-231 breast cancer cells; test: MTT assay on MDA-MB-231 cells; assay type: cell-based; details: Homo sapiens
Procedure, shortened: (§1)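 Cells kept in DMEM with 10% (v/v) FBS and 1% (v/v) streptomycin/penicillin at 37 °C and 5% CO2. About 10^4 cells/ml were seeded and grown for 24 h. Test compounds in DMSO were added at 6.25, 12.5, 25, 50 and 100 µg/ml for 24 and 48 h. Medium was replaced with 5 mg/mL MTT for 3–4 h. Formazan was dissolved in acidified isopropanol and read at 630 nm. Viability is expressed as % of untreated cells.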

[2] = MTT assay on oral epithelial normal cells; assay type: cell-based
Procedure, shortened: as §1

[3] = biological target: T1, KSP ATPase (Homo sapiens, UniProt P52732); test: Microtubule-activated KSP ATPase end-point assay; assay type: biochemical; details: read-out: KSP ATPase inhibition [%]
T1 sequence (P52732 1-1056): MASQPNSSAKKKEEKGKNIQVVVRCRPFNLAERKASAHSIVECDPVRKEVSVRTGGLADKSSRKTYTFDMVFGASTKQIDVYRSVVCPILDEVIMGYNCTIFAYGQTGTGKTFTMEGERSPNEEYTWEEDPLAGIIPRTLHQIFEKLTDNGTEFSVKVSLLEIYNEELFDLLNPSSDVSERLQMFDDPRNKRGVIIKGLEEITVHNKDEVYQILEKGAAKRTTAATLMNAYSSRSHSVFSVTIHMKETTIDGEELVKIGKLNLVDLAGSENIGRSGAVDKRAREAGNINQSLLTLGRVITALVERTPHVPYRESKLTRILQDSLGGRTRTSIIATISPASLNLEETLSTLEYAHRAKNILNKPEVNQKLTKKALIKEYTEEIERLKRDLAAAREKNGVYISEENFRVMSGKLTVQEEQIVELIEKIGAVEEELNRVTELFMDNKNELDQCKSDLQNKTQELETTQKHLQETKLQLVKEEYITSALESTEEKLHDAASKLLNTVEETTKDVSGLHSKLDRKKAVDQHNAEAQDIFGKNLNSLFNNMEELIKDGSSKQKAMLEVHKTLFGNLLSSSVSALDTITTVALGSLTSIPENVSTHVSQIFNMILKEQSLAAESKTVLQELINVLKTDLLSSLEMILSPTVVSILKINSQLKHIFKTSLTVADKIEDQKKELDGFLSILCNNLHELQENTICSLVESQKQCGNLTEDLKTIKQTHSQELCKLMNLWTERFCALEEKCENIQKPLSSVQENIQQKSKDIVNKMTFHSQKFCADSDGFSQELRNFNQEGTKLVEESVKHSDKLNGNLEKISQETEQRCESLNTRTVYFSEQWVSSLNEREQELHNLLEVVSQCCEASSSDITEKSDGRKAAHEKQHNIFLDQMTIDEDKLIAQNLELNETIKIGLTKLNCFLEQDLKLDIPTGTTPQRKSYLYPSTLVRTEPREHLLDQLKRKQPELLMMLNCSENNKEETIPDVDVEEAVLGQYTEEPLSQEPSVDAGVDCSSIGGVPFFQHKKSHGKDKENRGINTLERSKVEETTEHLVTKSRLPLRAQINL

[4] = biological target: T1, KSP ATPase; test: Microtubule-activated KSP ATPase kinetic assay; assay type: biochemical
[5] = biological target: PI3Kδ (Homo sapiens, UniProt O00329); test: PI3Kδ inhibition assay; assay type: biochemical
[6] = system: MDA-MB-231 cells; test: Morphological study by inverted microscope; assay type: cell-based; details: 48 h
Procedure, shortened: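 MDA-MB-231 cells were grown in DMEM with 10% FBS and 1% streptomycin/penicillin at 37 °C, 5% CO2. They were treated with varying concentrations of test compound for 48 h and examined by inverted light microscopy. Phenotypic changes were scored as cell shrinkage, apoptotic body formation and membrane blebbing.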

[7] = system: MDA-MB-231 cells; test: Annexin V-FITC/PI flow cytometry; assay type: cell-based; details: MDA-MB-231, Annexin V-FITC & PI, post-treatment
Procedure, shortened: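 MDA-MB-231 cells were kept in DMEM with 10% FBS and 1% streptomycin/penicillin at 37 °C under 5% CO2. Cells were treated with the test compound for 48 h, with doxorubicin as the standard and untreated cells for comparison. Cells were then harvested, rinsed, suspended in PBS, stained with Annexin V-FITC/PI and held 20 min in the dark before flow cytometry. Early apoptosis was Annexin V+/PI−; late apoptosis was Annexin V+/PI+.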

[8] = system: MDA-MB-231 cells; test: DNA fragmentation by gel electrophoresis; assay type: cell-based; details: post-treatment
Procedure, shortened: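 MDA-MB-231 cells kept in DMEM with 10% FBS and 1% streptomycin/penicillin at 37 °C, 5% CO2. Genomic DNA was extracted with a commercial kit from cells before and after test compound treatment, and its quality was checked by nanodrop. DNA plus 1X loading dye was run on agarose gel, viewed under a UV transilluminator and imaged on a gel documentation system. Doxorubicin served as reference.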

[9] = system: MDA-MB-231 cells; test: qRT-PCR relative gene expression of P53, BAX and BCL-2; assay type: cell-based; details: MDA-MB-231, 48 h
Procedure, shortened: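 RNA was extracted from cells after 48 h of treatment with test compound, and its purity was checked by nanodrop. P53, BAX and BCL-2 expression was normalised to β-actin as the housekeeping gene. Treated and untreated cells were compared by ANOVA.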

[10] = MDA-MB-231, 24 h, read-out: IC50 after 24 h (µM)
[11] = MDA-MB-231, 24 h, read-out: IC50 after 24 h in µg/mL
[12] = MDA-MB-231, 48 h, read-out: IC50 after 48 h (µM)
[13] = MDA-MB-231, 48 h, read-out: IC50 after 48 h in µg/mL

Sequence of PI3Kδ (O00329 whole entry): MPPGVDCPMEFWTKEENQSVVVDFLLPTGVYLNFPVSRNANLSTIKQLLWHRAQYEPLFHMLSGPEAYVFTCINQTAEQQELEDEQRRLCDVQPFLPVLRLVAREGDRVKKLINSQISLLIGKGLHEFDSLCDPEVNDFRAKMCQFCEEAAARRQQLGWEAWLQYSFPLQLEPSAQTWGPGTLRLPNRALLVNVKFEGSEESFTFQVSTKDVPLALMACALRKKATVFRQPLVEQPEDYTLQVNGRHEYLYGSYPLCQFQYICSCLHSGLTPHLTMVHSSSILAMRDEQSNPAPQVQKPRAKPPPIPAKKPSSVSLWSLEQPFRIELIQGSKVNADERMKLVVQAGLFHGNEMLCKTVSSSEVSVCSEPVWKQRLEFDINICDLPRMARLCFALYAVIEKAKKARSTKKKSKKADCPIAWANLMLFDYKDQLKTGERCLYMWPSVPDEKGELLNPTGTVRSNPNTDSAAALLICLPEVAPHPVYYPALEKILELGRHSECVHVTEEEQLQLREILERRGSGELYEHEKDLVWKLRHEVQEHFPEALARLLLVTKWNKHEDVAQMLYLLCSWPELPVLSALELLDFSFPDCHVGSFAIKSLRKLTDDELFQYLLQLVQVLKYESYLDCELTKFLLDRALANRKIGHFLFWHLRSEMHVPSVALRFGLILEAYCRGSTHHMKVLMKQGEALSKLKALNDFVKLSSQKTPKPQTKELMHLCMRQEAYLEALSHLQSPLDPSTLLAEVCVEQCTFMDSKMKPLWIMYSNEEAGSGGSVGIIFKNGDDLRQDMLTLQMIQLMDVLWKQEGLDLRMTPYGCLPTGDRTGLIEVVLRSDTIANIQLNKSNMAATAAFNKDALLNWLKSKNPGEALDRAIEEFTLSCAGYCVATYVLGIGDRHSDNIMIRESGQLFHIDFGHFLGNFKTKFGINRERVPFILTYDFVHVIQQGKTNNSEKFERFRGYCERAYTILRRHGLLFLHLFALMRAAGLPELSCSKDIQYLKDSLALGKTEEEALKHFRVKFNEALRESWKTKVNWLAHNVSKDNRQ
Sequence of PI3Kδ (P27986 whole entry partner): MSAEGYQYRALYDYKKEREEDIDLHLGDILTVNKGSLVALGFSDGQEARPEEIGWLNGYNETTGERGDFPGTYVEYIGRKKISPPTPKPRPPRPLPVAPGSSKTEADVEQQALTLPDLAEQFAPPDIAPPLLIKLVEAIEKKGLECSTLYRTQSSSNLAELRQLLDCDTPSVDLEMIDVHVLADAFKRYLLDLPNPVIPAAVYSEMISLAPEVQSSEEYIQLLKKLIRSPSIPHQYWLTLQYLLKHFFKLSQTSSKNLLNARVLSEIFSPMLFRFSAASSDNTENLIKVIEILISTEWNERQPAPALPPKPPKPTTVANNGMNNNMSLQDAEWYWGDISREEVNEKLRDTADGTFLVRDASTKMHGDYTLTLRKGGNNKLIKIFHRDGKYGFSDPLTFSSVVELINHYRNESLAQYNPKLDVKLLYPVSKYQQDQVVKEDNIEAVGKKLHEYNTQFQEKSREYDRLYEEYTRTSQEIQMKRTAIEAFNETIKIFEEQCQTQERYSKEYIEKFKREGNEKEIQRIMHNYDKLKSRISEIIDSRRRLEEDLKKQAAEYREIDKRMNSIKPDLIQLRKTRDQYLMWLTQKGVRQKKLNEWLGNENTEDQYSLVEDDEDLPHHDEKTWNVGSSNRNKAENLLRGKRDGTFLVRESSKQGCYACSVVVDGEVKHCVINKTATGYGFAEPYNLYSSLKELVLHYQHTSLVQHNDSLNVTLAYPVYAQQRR

SMILES	IC50 [1, 10] [µM]	IC50 [1, 11] [µg/mL]	IC50 [1, 12] [µM]	IC50 [1, 13] [µg/mL]	IC50 at 48 h [2]	inhibition at 2 µM [3] [%]	IC50 [4] [µM]	IC50 [5] [µM]	Morphological changes of treated cells [6]	Number of cells in the early and late apoptosis versus untreated cells [7]	DNA fragmentation [8]	Relative gene expression of BAX [9]	Relative gene expression of BCL-2 [9]	Relative gene expression of P53 [9]
O=c1c2cc(Cl)ccc2nc(S)n1-c1ccc(F)cc1 [Compound 1, 6-Chloro-3-(4-fluorophenyl)-2-mercaptoquinazolin-4(3H)-one]	44.3	13.6 ± 0.12	23.6	7.23 ± 0.15	80 µg/mL and 261 µM									
CCSc1nc2ccc(Cl)cc2c(=O)n1-c1ccc(F)cc1 [Compound 3a, 6-Chloro-2-(ethylthio)-3-(4-fluorophenyl)quinazolin-4(3H)-one]	28.5	9.54 ± 0.11	14.5	4.86 ± 0.18	98.3 µg/mL and 294 µM	88.3 ± 3.86	0.0887 ± 0.00316	0.0382 ± 0.00215	cell shrinkage, apoptotic bodies formation, and membrane blebbing	significant increase	internucleosomal fragmentation was noticed	significant overexpression	downregulation	significant overexpression
CC(C)=CCSc1nc2ccc(Cl)cc2c(=O)n1-c1ccc(F)cc1 [Compound 3b, 6-Chloro-3-(4-fluorophenyl)-2-((3-methylbut-2-en-1-yl)thio)quinazolin-4(3H)-one]	47.5	17.8 ± 0.12	16.3	6.1 ± 0.1	98 µg/mL and 261 µM	89.6 ± 3.42	0.0858	0.0323 ± 0.00218	cell shrinkage, apoptotic bodies formation, and membrane blebbing	significant increase	internucleosomal fragmentation was noticed	significant overexpression	downregulation	significant overexpression
O=c1c2cc(Cl)ccc2nc(SCc2ccc(C(F)(F)F)cc2)n1-c1ccc(F)cc1 [Compound 3f, 6-Chloro-3-(4-fluorophenyl)-2-((4-(trifluoromethyl)benzyl)thio)quinazolin-4(3H)-one]	58.9	27.39 ± 0.1	37	17.19 ± 0.12	67.8 µg/mL and 146 µM									
O=c1c2cc(Cl)ccc2nc(SCc2cc(C(F)(F)F)cc(C(F)(F)F)c2)n1-c1ccc(F)cc1 [Compound 3g, 2-((3,5-Bis(trifluoromethyl)benzyl)thio)-6-chloro-3-(4-fluorophenyl)quinazolin-4(3H)-one]	50.5	26.92 ± 0.09	38.1	20.3 ± 0.23	70.4 µg/mL and 132 µM	90.5 ± 2.16	0.0774	0.0578 ± 0.00275						
N#Cc1ccc(CSc2nc3ccc(Cl)cc3c(=O)n2-c2ccc(F)cc2)cc1 [Compound 3i, 4-(((6-Chloro-3-(4-fluorophenyl)-4-oxo-3,4-dihydroquinazolin-2-yl)thio)methyl)benzonitrile]	95.6	40.33 ± 0.11	62.8	26.49 ± 0.13	86.5 µg/mL and 205 µM									
O=c1c2cc(Cl)ccc2nc(SCc2ccc([N+](=O)[O-])cc2)n1-c1ccc(F)cc1 [Compound 3j, 6-Chloro-3-(4-fluorophenyl)-2-((4-nitrobenzyl)thio)quinazolin-4(3H)-one]	50.9	22.48 ± 0.12	31.6	13.96 ± 0.12	78.3 µg/mL and 177 µM									
Cc1ccc(C(=O)N(CCCN)[C@@H](c2nc3cc(Cl)ccc3c(=O)n2Cc2ccccc2)C(C)C)cc1 [Ispinesib, reference compound]						95.5 ± 2.24								

The next lines start with results.

IC50 [1, 10] [µM]	IC50 [1, 11] [µg/mL]	IC50 [1, 12] [µM]	IC50 [1, 13] [µg/mL]	IC50 at 48 h [2]	inhibition at 2 µM [3] [%]	SMILES	IC50 [4] [µM]	IC50 [5] [µM]	Morphological changes of treated cells [6]	Number of cells in the early and late apoptosis versus untreated cells [7]	DNA fragmentation [8]	Relative gene expression of BAX [9]	Relative gene expression of BCL-2 [9]	Relative gene expression of P53 [9]
56	22 ± 0.13	17.8	7.01 ± 0.12	58.3 µg/mL and 148 µM		CCOC(=O)CSc1nc2ccc(Cl)cc2c(=O)n1-c1ccc(F)cc1 [Compound 3c, Ethyl 2-((6-chloro-3-(4-fluorophenyl)-4-oxo-3,4-dihydroquinazolin-2-yl)thio)acetate]								
21	9.05 ± 0.1	15.3	6.59 ± 0.09	65.4 µg/mL and 152 µM		O=c1c2cc(Cl)ccc2nc(SCc2ccc(Cl)cc2)n1-c1ccc(F)cc1 [Compound 3d, 6-Chloro-2-((4-chlorobenzyl)thio)-3-(4-fluorophenyl)quinazolin-4(3H)-one]								
30.2	14.89 ± 0.11	16.5	8.14 ± 0.13	51.4 µg/mL and 104 µM	92.6 ± 2.35	O=c1c2cc(Cl)ccc2nc(SCc2ccc(Br)cc2F)n1-c1ccc(F)cc1 [Compound 3h, 2-((4-Bromo-2-fluorobenzyl)thio)-6-chloro-3-(4-fluorophenyl)quinazolin-4(3H)-one]	0.0735	0.0538 ± 0.0031						
38	17.71 ± 0.14	18.4	8.57 ± 0.1	80.5 µg/mL and 173 µM		O=C1c2ccccc2C(=O)N1CSc1nc2ccc(Cl)cc2c(=O)n1-c1ccc(F)cc1 [Compound 3k, 2-(((6-Chloro-3-(4-fluorophenyl)-4-oxo-3,4-dihydroquinazolin-2-yl)thio)methyl)isoindoline-1,3-dione]								
26.9	13.18 ± 0.13	14.2	6.98 ± 0.12	79 µg/mL and 161 µM		O=C(CSc1nc2ccc(Cl)cc2c(=O)n1-c1ccc(F)cc1)Nc1cccc2ccccc12 [Compound 3l, 2-((6-Chloro-3-(4-fluorophenyl)-4-oxo-3,4-dihydroquinazolin-2-yl)thio)-N-(naphthalen-1-yl)acetamide]								
		1.41	0.77 ± 0.14	40.5 µg/mL and 74.5 µM		COc1cccc2c1C(=O)c1c(O)c3c(c(O)c1C2=O)C[C@@](O)(C(=O)CO)C[C@@H]3O[C@H]1C[C@H](N)[C@H](O)[C@H](C)O1 [Doxorubicin, reference compound]								
